# Results published in ChEMBL document CHEMBL2021917, “Isoquinoline derivatives as potent CRTH2 receptor antagonists: synthesis and SAR” (Bioorg Med Chem Lett, 2012).
# Tests used:
# [1] = target: T1, Prostaglandin D2 receptor 2 (Homo sapiens, UniProt Q9Y5Y4); assay: Displacement of 3H-PGD2 from human CRTH2 receptor expressed in CHO cells; format: cell-based
# T1 sequence (Q9Y5Y4 whole entry): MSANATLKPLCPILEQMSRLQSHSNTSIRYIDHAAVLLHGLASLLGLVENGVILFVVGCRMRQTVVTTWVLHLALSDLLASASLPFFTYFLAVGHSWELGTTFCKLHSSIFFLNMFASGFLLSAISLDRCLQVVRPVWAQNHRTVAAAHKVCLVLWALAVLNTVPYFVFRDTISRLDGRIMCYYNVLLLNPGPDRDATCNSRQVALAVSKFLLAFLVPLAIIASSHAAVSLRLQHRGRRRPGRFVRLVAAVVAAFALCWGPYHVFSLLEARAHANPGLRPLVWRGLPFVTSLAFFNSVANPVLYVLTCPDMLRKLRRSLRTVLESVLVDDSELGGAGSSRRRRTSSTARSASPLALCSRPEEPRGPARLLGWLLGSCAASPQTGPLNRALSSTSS
# How it was run: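 Radioligand binding with ³H-PGD₂ on CHO cells stably transfected with human CRTH2. IC50 taken from full 10-point, half-log concentration–response curves, as means of at least two independent experiments.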
# [2] = target: T1, Prostaglandin D2 receptor 2; assay: Antagonist activity at human CRTH2 receptor expressed in human KB8 cells assessed as inhibition of PGD2-induced increase in intracellular Ca2+ concentration; format: functional, cell-based
# How it was run: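 Cells then washed and resuspended in HBSS with 10 mM HEPES pH 7.3 and 1 mM CaCl2 at 2 × 10⁵ cells/100 µl. PGD2-driven Ca²⁺ flux measured.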
# [3] = target: Prostaglandin G/H synthase 1 (Homo sapiens, UniProt P23219); assay: Inhibition of COX-1
# How it was run: (§1)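 Enzyme inhibition assays for COX-1 and COX-2 run by a contract profiling service following the provider's procedures.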
# [4] = target: T2, Prostaglandin G/H synthase 2 (Homo sapiens, UniProt P35354); assay: Inhibition of COX-2; how it was run: as §1
# T2 sequence (P35354 whole entry): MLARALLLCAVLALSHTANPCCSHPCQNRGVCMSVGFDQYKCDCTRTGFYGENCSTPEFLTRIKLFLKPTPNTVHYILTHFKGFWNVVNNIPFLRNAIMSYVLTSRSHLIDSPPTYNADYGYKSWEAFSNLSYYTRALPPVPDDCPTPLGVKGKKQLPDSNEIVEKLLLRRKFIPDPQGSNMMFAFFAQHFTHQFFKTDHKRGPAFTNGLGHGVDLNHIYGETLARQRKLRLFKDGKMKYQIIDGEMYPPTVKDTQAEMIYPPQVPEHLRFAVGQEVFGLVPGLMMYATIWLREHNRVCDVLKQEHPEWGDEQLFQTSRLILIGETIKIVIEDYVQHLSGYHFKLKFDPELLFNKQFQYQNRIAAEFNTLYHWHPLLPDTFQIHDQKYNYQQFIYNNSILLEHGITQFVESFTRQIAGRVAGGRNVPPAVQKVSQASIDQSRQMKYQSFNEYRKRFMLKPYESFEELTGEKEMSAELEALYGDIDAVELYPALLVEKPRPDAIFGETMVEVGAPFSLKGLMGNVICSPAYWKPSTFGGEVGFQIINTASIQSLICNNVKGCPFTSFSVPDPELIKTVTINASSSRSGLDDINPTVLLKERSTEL
# [5] = target: T3, Prostaglandin D2 receptor (Homo sapiens, UniProt Q13258); assay: Inhibition of DP1 prostanoid receptor
# T3 sequence (Q13258 whole entry): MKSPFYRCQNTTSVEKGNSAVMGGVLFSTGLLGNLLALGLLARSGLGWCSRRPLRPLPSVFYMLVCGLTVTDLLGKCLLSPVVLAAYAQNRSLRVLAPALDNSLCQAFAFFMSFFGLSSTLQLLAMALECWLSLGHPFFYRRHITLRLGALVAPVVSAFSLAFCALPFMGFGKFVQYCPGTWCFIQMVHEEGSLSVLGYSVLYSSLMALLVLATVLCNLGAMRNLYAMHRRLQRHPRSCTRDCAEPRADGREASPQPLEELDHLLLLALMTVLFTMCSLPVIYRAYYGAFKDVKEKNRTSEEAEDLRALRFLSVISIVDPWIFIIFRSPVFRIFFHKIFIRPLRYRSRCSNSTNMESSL
# How it was run: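 DP1 binding assay run by a contract profiling service following the provider's procedures.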
# Chain of Prostaglandin G/H synthase 1 (P23219 whole entry): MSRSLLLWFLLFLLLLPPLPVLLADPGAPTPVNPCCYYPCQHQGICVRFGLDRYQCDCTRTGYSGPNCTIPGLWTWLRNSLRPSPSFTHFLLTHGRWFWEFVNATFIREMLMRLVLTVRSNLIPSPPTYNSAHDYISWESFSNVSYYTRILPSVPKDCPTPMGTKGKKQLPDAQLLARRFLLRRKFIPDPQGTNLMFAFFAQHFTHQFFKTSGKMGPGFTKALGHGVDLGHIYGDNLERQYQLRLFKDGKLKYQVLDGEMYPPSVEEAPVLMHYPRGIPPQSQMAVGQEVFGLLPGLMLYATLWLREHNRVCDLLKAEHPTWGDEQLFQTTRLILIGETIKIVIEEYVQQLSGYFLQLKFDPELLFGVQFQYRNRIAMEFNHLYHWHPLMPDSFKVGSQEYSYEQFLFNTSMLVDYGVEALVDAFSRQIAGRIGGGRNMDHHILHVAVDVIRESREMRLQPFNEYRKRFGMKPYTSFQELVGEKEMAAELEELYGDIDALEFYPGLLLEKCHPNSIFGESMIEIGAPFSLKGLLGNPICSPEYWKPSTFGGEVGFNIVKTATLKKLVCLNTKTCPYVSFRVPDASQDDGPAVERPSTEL
IC50 [1] [µM],SMILES,further results
0.21,CN(C(=O)c1ccc(Cl)c(Cl)c1)c1ccc(C(=O)c2ncc(CC(=O)O)c3ccccc23)cc1,
0.33,CC(=O)Nc1ccc(C(=O)c2ncc(CC(=O)O)c3ccccc23)cc1,
0.025,O=C(O)COc1cnc(C(=O)c2ccc(C(=O)NCCc3ccc(Cl)cc3)cc2)c2ccccc12,
0.083,O=C(O)Cc1cnc(C(=O)c2ccc(NC(=O)c3ccncc3)cc2)c2ccccc12,
0.0061,O=C(O)Cc1cnc(C(=O)c2ccc(NCc3ccc(Cl)c(Cl)c3)cc2)c2ccccc12,
0.0073,COc1ccc(C(=O)Nc2ccc(C(=O)c3ncc(CC(=O)O)c4ccccc34)cc2)cc1,
0.014,O=C(O)Cc1cnc(C(=O)c2ccc(NC(=O)C3CCCCC3)cc2)c2ccccc12,
0.01,O=C(O)Cc1cnc(C(=O)c2ccc(C(=O)Nc3ccc(Cl)c(Cl)c3)cc2)c2ccccc12,
0.0032,O=C(O)Cc1cnc(C(=O)c2ccc(NC(=O)c3cc4ccccc4[nH]3)cc2)c2ccccc12,
0.2,CC(C)(C(=O)O)c1cnc(C(=O)c2ccc(C(=O)NCCc3ccc(Cl)cc3)cc2)c2ccccc12,
0.045,O=C(O)Cc1cnc(C(=O)c2ccc(NC(=O)c3ccccc3Cl)cc2)c2ccccc12,
0.0034,O=C(O)Cc1cnc(C(=O)c2ccc(NC(=O)c3ccc(Cl)cc3)cc2)c2ccccc12,
0.0079,O=C(O)Cc1cnc(C(=O)c2ccc(NC(=O)c3ccccc3)cc2)c2ccccc12,IC50 [2]: 0.042 µM
0.038,O=C(O)Cc1cnc(C(=O)c2ccc(OCc3ccc(Cl)c(Cl)c3)cc2)c2ccccc12,IC50 [2]: 0.18 µM
0.0049,O=C(O)Cc1cnc(C(=O)c2ccc(NC(=O)c3ccc(C(F)(F)F)cc3)cc2)c2ccccc12,IC50 [2]: 0.015 µM
0.0078,O=C(O)Cc1cnc(C(=O)c2ccc(C(=O)NCCc3ccc(Cl)cc3)cc2)c2ccccc12,
0.004,O=C(O)Cc1cnc(C(=O)c2ccc(NC(=O)c3ccc4ccccc4c3)cc2)c2ccccc12,
0.004,O=C(O)Cc1cnc(C(=O)c2ccc(NC(=O)/C=C/c3ccc(Cl)c(Cl)c3)cc2)c2ccccc12,IC50 [2]: 0.017 µM
0.0032,O=C(O)Cc1cnc(C(=O)c2ccc(NC(=O)c3cccc(Cl)c3)cc2)c2ccccc12,
0.34,O=C(O)Cc1cnc(C(=O)c2ccc(NS(=O)(=O)c3ccc(Cl)c(Cl)c3)cc2)c2ccccc12,
0.29,O=C(O)Cc1cnc(C(=O)c2ccc(NC(=O)c3ncccn3)cc2)c2ccccc12,IC50 [2]: 0.55 µM
0.013,O=C(O)Cc1cnc(C(=O)c2ccc(NC(=O)CCc3ccc(Cl)c(Cl)c3)cc2)c2ccccc12,
0.019,O=C(O)Cc1cnc(C(=O)c2ccc(NC(=O)c3ccc(Cl)c(Cl)c3)cc2)c2ccccc12,IC50 [3]: > 10 µM; IC50 [4]: > 10 µM; IC50 [5]: > 1 µM
